Results from ChEMBL document CHEMBL1772968, “Comparing micellar, hemolytic, and antibacterial properties of di- and tricarboxyl dendritic amphiphiles” (Bioorg Med Chem, 2011).
Values after ≈ are worked out from the molar mass of the structure shown.

Columns and labels:
Staphylococcus aureus [1] = test: Antibacterial activity against methicillin-resistant Staphylococcus aureus 34380 by broth microdilution method; format: functional
Method in brief: (§1)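 MIC (defined as MIC99) determined by broth microdilution in 0.1-strength brain heart infusion broth. Cultures were diluted in growth medium to an inoculum of about 10^5 CFU/mL. Stocks of the amphiphiles were made in aqueous triethanolamine (5% w/v). Vancomycin stock was 500 mg/L in sterile water. Measurements were done in duplicate. Lines 1-6 are recent patient MRSA isolates.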

Staphylococcus aureus [2] = test: Antibacterial activity against methicillin-resistant Staphylococcus aureus 34864 by broth microdilution method; format: functional; method in brief: as §1
Staphylococcus aureus [3] = test: Antibacterial activity against Staphylococcus aureus ATCC 6358 by broth microdilution method; format: functional
Method in brief: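 Log-phase cultures diluted and tested by broth microdilution in 0.1-strength brain heart infusion broth at about 10^5 CFU/mL inoculum. Amphiphile stocks were 12,500 µg/mL in 5% w/v aqueous triethanolamine. MIC was taken as MIC99 and run in duplicate.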

Staphylococcus aureus [4] = test: Antibacterial activity against methicillin-resistant Staphylococcus aureus 522870 by broth microdilution method; format: functional; method in brief: as §1
Staphylococcus aureus [5] = test: Antibacterial activity against methicillin-resistant Staphylococcus aureus 53016 by broth microdilution method; format: functional; method in brief: as §1
Staphylococcus aureus [6] = test: Antibacterial activity against methicillin-resistant Staphylococcus aureus ATCC 43330 by broth microdilution method; format: functional; method in brief: as §1
[7] = Cytotoxicity in sheep RBC assessed as hemolysis after 15 mins by microplate reader; format: cell-based, Ovis aries; settings: erythrocyte, 0.25 h
Method in brief: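 Washed defibrinated sheep red cells (1.1 × 10^7 cells/mL) in PBS pH 7.4, or in full-strength BHIB, were mixed 1:1 with compound diluted from 5% triethanolamine stock. Incubation was 15 min at 37 °C, then cells were pelleted at 5000g for 20 min. Supernatant A540 was read against 0.1% Triton X-100 (complete lysis). EC10 was the lowest concentration giving 10% lysis, in duplicate.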

Staphylococcus aureus [8] = test: Antibacterial activity against methicillin-resistant Staphylococcus aureus 523000 by broth microdilution method; format: functional; method in brief: as §1
[9] = Critical micelle concentration of the compound in full-strength brain heart infusion broth by dye-covered glass-bead release; settings: pH 7.4
Staphylococcus aureus [10] = test: Antibacterial activity against methicillin-resistant Staphylococcus aureus 36361 by broth microdilution method; format: functional; method in brief: as §1
Staphylococcus aureus [11] = test: Antibacterial activity against Staphylococcus aureus by broth microdilution method; format: functional
Staphylococcus aureus [12] = test: Antibacterial activity against methicillin-resistant Staphylococcus aureus by broth microdilution method; format: functional

| SMILES | MIC (Staphylococcus aureus [1]) | MIC (Staphylococcus aureus [2]) | MIC (Staphylococcus aureus [3]) | MIC (Staphylococcus aureus [4]) | MIC (Staphylococcus aureus [5]) | MIC (Staphylococcus aureus [6]) | EC10 [7] | MIC (Staphylococcus aureus [8]) | CMC [9] | MIC (Staphylococcus aureus [10]) | MIC (Staphylococcus aureus [11]) | MIC (Staphylococcus aureus [12]) |
| --- | --- | --- | --- | --- | --- | --- | --- | --- | --- | --- | --- | --- |
| CCCCCCCCCCCCCCCCCCCCC(=O)NC(CCC(=O)O)(CCC(=O)O)CCC(=O)O | 28 µg/mL (≈ 50.4 µM) | 23 µg/mL (≈ 41.4 µM) | 54 µg/mL (≈ 97.2 µM) | 57 µg/mL (≈ 103 µM) | 28 µg/mL (≈ 50.4 µM) | 45 µg/mL (≈ 81 µM) | 31 µg/mL | 28 µg/mL (≈ 50.4 µM) | 18 µg/mL | 57 µg/mL (≈ 103 µM) |  |  |
| CCCCCCCCCCCCCCCCCCCCCCC(=O)NC(CCC(=O)O)(CCC(=O)O)CCC(=O)O | 7 µg/mL (≈ 12 µM) | 7 µg/mL (≈ 12 µM) | 54 µg/mL (≈ 92.5 µM) | 14 µg/mL (≈ 24 µM) | 7 µg/mL (≈ 12 µM) | 4.5 µg/mL (≈ 7.71 µM) | 31 µg/mL | 14 µg/mL (≈ 24 µM) | 18 µg/mL | 14 µg/mL (≈ 24 µM) |  |  |
| CCCCCCCCCCCCCCCCCCCCCOC(=O)NC(CCC(=O)O)(CCC(=O)O)CCC(=O)O | 5.3 µg/mL (≈ 9.05 µM) | 7 µg/mL (≈ 11.9 µM) | 27 µg/mL (≈ 46.1 µM) | 7 µg/mL (≈ 11.9 µM) | 7 µg/mL (≈ 11.9 µM) | 4.5 µg/mL (≈ 7.68 µM) | 31 µg/mL | 7 µg/mL (≈ 11.9 µM) | 18 µg/mL | 14 µg/mL (≈ 23.9 µM) |  |  |
| CCCCCCCCCCCCCCCCCCCCCCCOC(=O)NC(CCC(=O)O)(CCC(=O)O)CCC(=O)O | 5.3 µg/mL (≈ 8.63 µM) | 3.6 µg/mL (≈ 5.86 µM) | 23 µg/mL (≈ 37.5 µM) | 11 µg/mL (≈ 17.9 µM) | 3.6 µg/mL (≈ 5.86 µM) | 4.5 µg/mL (≈ 7.33 µM) | 63 µg/mL | 7 µg/mL (≈ 11.4 µM) | 18 µg/mL | 14 µg/mL (≈ 22.8 µM) |  |  |
| CCCCCCCCCCCCCCCCCCCCCNC(=O)NC(CCC(=O)O)(CCC(=O)O)CCC(=O)O | 7 µg/mL (≈ 12 µM) | 11 µg/mL (≈ 18.8 µM) | 54 µg/mL (≈ 92.3 µM) | 14 µg/mL (≈ 23.9 µM) | 11 µg/mL (≈ 18.8 µM) | 4.5 µg/mL (≈ 7.69 µM) | 31 µg/mL | 7 µg/mL (≈ 12 µM) | 9 µg/mL | 28 µg/mL (≈ 47.9 µM) |  |  |
| CCCCCCCCCCCCCCCCCCCCCCCNC(=O)NC(CCC(=O)O)(CCC(=O)O)CCC(=O)O | 11 µg/mL (≈ 17.9 µM) | 11 µg/mL (≈ 17.9 µM) | 54 µg/mL (≈ 88.1 µM) | 14 µg/mL (≈ 22.8 µM) | 7 µg/mL (≈ 11.4 µM) | 6.8 µg/mL (≈ 11.1 µM) | 31 µg/mL | 14 µg/mL (≈ 22.8 µM) |  | 43 µg/mL (≈ 70.2 µM) |  |  |
| CCCCCCCCCCCCCCCCCCCCC(=O)NC(C)(CCC(=O)O)CCC(=O)O | 3.6 µg/mL (≈ 7.23 µM) | 3.6 µg/mL (≈ 7.23 µM) | 2.2 µg/mL (≈ 4.42 µM) | 5.3 µg/mL (≈ 10.6 µM) | 3.6 µg/mL (≈ 7.23 µM) | 2.2 µg/mL (≈ 4.42 µM) | 7.8 µg/mL | 3.6 µg/mL (≈ 7.23 µM) | 9 µg/mL | 3.6 µg/mL (≈ 7.23 µM) |  |  |
| CCCCCCCCCCCCCCCCCCCCCCC(=O)NC(C)(CCC(=O)O)CCC(=O)O | 3.6 µg/mL (≈ 6.85 µM) | 3.6 µg/mL (≈ 6.85 µM) | 2.2 µg/mL (≈ 4.18 µM) | 3.6 µg/mL (≈ 6.85 µM) | 3.6 µg/mL (≈ 6.85 µM) | 1.7 µg/mL (≈ 3.23 µM) | 7.8 µg/mL | 3.6 µg/mL (≈ 6.85 µM) | 9 µg/mL | 3.6 µg/mL (≈ 6.85 µM) |  |  |
| CCCCCCCCCCCCCCCCCCCOC(=O)NC(C)(CCC(=O)O)CCC(=O)O | 2.2 µg/mL (≈ 4.4 µM) | 2.2 µg/mL (≈ 4.4 µM) | 2.2 µg/mL (≈ 4.4 µM) |  | 2.2 µg/mL (≈ 4.4 µM) | 2.2 µg/mL (≈ 4.4 µM) | 16 µg/mL | 1.7 µg/mL (≈ 3.4 µM) | 9 µg/mL | 2.2 µg/mL (≈ 4.4 µM) |  |  |
| CCCCCCCCCCCCCCCCCCCCCOC(=O)NC(C)(CCC(=O)O)CCC(=O)O | 4.5 µg/mL (≈ 8.53 µM) | 4.5 µg/mL (≈ 8.53 µM) | 3.4 µg/mL (≈ 6.44 µM) |  | 3.4 µg/mL (≈ 6.44 µM) | 2.2 µg/mL (≈ 4.17 µM) | 16 µg/mL | 3.4 µg/mL (≈ 6.44 µM) | 9 µg/mL | 2.2 µg/mL (≈ 4.17 µM) |  |  |
| CCCCCCCCCC(=O)O [DECANOIC ACID] |  |  |  |  |  |  |  |  |  |  | 250 µg/mL (≈ 1450 µM) | > 250 µg/mL |
| CCCCCCCCCCCC(=O)O [DODECANOATE] |  |  |  |  |  |  |  |  |  |  | 250 µg/mL (≈ 1250 µM) | > 250 µg/mL |
| CCCCCCCCCCCCCC(=O)O [MYRISTIC ACID] |  |  |  |  |  |  |  |  |  |  | 250 µg/mL (≈ 1090 µM) | 250 µg/mL (≈ 1090 µM) |
| CCCCCCCCCCCCCCCC(=O)O [PALMITIC ACID] |  |  |  |  |  |  |  |  |  |  | > 250 µg/mL | 250 µg/mL (≈ 975 µM) |
| CCCCCCCCCCCCCCCCCC(=O)O [STEARIC ACID] |  |  |  |  |  |  |  |  |  |  | > 250 µg/mL |  |
| CN[C@H](CC(C)C)C(=O)N[C@H]1C(=O)N[C@@H](CC(N)=O)C(=O)N[C@H]2C(=O)N[C@H]3C(=O)N[C@H](C(=O)N[C@H](C(=O)O)c4cc(O)cc(O)c4-c4cc3ccc4O)[C@H](O)c3ccc(c(Cl)c3)Oc3cc2cc(c3O[C@@H]2O[C@H](CO)[C@@H](O)[C@H](O)[C@H]2O[C@H]2C[C@](C)(N)[C@H](O)[C@H](C)O2)Oc2ccc(cc2Cl)[C@H]1O [VANCOMYCIN] |  | 0.38 µg/mL (≈ 0.262 µM) | 0.25 µg/mL (≈ 0.173 µM) | 0.25 µg/mL (≈ 0.173 µM) | 0.38 µg/mL (≈ 0.262 µM) | 0.25 µg/mL (≈ 0.173 µM) |  |  |  | 0.75 µg/mL (≈ 0.518 µM) |  |  |
